Data: ChEMBL document CHEMBL3739271, “Synthesis and evaluation of a series of resveratrol analogues as potent anti-cancer agents that target tubulin” (2015)

Assays:
Assay type in all cases: functional
CAKI-1 = assay: Cytotoxicity against human CAKI-1 cells by SRB assay
How it was run: (§1)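 NCI 60 human tumor cell line panel, sulforhodamine B (SRB) protein-stain read-out. Compounds were first screened at a single dose of 10^-5 M, and selected compounds were then tested in a five-dose format. GI50 is the drug concentration giving a 50% reduction in net protein increase relative to control cells.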

[1] = Cytotoxicity against human HCT116 cells by SRB assay; details: HCT-116; how it was run: as §1
[2] = Cytotoxicity against human COLO205 cells by SRB assay; details: COLO 205; how it was run: as §1
NCI-H522 = assay: Cytotoxicity against human NCI-H522 cells by SRB assay; how it was run: as §1
[3] = Cytotoxicity against human SNB75 cells by SRB assay; details: SNB-75; how it was run: as §1
K562 = assay: Cytotoxicity against human K562 cells by SRB assay; how it was run: as §1
[4] = Cytotoxicity against human SNB19 cells by SRB assay; details: SNB-19; how it was run: as §1
NCI-H23 = assay: Cytotoxicity against human NCI-H23 cells by SRB assay; how it was run: as §1
HT-29 = assay: Cytotoxicity against human HT-29 cells by SRB assay; how it was run: as §1
MDA-MB-468 = assay: Cytotoxicity against human MDA-MB-468 cells by SRB assay; how it was run: as §1
[5] = Cytotoxicity against human HOP62 cells by SRB assay; details: HOP-62; how it was run: as §1
KM12 = assay: Cytotoxicity against human KM12 cells by SRB assay; how it was run: as §1
NCI/ADR-RES = assay: Cytotoxicity against human NCI/ADR-RES cells by SRB assay; how it was run: as §1
[6] = Cytotoxicity against human SW620 cells by SRB assay; details: SW-620; how it was run: as §1
MDA-MB-231 = assay: Cytotoxicity against human MDA-MB-231 cells by SRB assay; how it was run: as §1
[7] = Cytotoxicity against human MOLT4 cells by SRB assay; details: MOLT-4; how it was run: as §1
SR = assay: Cytotoxicity against human SR cells by SRB assay; how it was run: as §1
MDA-MB-435 = assay: Cytotoxicity against human MDA-MB-435 cells by SRB assay; how it was run: as §1
[8] = Cytotoxicity against human OVCAR4 cells by SRB assay; details: OVCAR-4; how it was run: as §1
ACHN = assay: Cytotoxicity against human ACHN cells by SRB assay; how it was run: as §1
[9] = Cytotoxicity against human HCT15 cells by SRB assay; details: HCT-15; how it was run: as §1
SK-MEL-5 = assay: Cytotoxicity against human SK-MEL-5 cells by SRB assay; how it was run: as §1
[10] = Cytotoxicity against human UO31 cells by SRB assay; details: UO-31; how it was run: as §1
[11] = Cytotoxicity against human HCC2998 cells by SRB assay; details: HCC 2998; how it was run: as §1
[12] = Cytotoxicity against human HL-60(TB) cells by SRB assay
How it was run: (§2)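 NCI 60-cell-line panel using sulforhodamine B protein stain. Initial single-dose screen at 10^-5 M, then five-dose testing. GI50 is the drug concentration giving a 50% reduction in net protein increase relative to control cells.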

[13] = Cytotoxicity against human UACC62 cells by SRB assay; details: UACC-62; how it was run: as §1
MCF7 = assay: Cytotoxicity against human MCF7 cells by SRB assay; how it was run: as §1
[14] = Cytotoxicity against human SF295 cells by SRB assay; details: SF-295; how it was run: as §1
SK-MEL-28 = assay: Cytotoxicity against human SK-MEL-28 cells by SRB assay; how it was run: as §1
786-0 = assay: Cytotoxicity against human 786-0 cells by SRB assay; how it was run: as §1
CCRF-CEM = assay: Cytotoxicity against human CCRF-CEM cells by SRB assay; how it was run: as §1
[15] = Cytotoxicity against human LOXIMVI cells by SRB assay; details: LOX IMVI; how it was run: as §2
[16] = Cytotoxicity against human RPMI8226 cells by SRB assay; details: RPMI-8226; how it was run: as §1
[17] = Cytotoxicity against human SKOV3 cells by SRB assay; details: SK-OV-3; how it was run: as §1
A498 = assay: Cytotoxicity against human A498 cells by SRB assay; how it was run: as §1
A549 = assay: Cytotoxicity against human A549 cells by SRB assay; how it was run: as §1
[18] = Cytotoxicity against human SF539 cells by SRB assay; details: SF-539; how it was run: as §1
M14 = assay: Cytotoxicity against human M14 cells by SRB assay; how it was run: as §1
SK-MEL-2 = assay: Cytotoxicity against human SK-MEL-2 cells by SRB assay; how it was run: as §1
[19] = Cytotoxicity against human IGROV1 cells by SRB assay; details: IGROV-1; how it was run: as §2
[20] = Cytotoxicity against human OVCAR3 cells by SRB assay; details: OVCAR-3; how it was run: as §1
[21] = Cytotoxicity against human Hs578T cells by SRB assay; details: Hs-578T; how it was run: as §1
U-251 = assay: Cytotoxicity against human U251 cells by SRB assay; how it was run: as §1
[22] = Cytotoxicity against human SF268 cells by SRB assay; details: SF-268; how it was run: as §1
[23] = Cytotoxicity against human HOP92 cells by SRB assay; details: HOP-92; how it was run: as §1

COc1ccc(/C=C(\C#N)c2cc(OC)cc(OC)c2)cc1
GI50 (CAKI-1): 540 nM | GI50 [1]: 330 nM | GI50 [2]: 270 nM | GI50 (NCI-H522): 90 nM | GI50 [3]: 290 nM | GI50 (K562): 310 nM | GI50 [4]: 980 nM | GI50 (NCI-H23): 530 nM | GI50 (HT-29): 280 nM | GI50 (MDA-MB-468): 290 nM | GI50 [5]: 510 nM | GI50 (KM12): 380 nM | GI50 (NCI/ADR-RES): 270 nM | GI50 [6]: 420 nM | GI50 (MDA-MB-231): 430 nM | GI50 [7]: 430 nM | GI50 (SR): 290 nM | GI50 (MDA-MB-435): 170 nM | GI50 [8]: 730 nM | GI50 (ACHN): 530 nM | GI50 [9]: 330 nM | GI50 (SK-MEL-5): 270 nM | GI50 [10]: 490 nM | GI50 [11]: 340 nM | GI50 [12]: 280 nM | GI50 [13]: 400 nM | GI50 (MCF7): 310 nM | GI50 [14]: 220 nM | GI50 (SK-MEL-28): 490 nM | GI50 (786-0): 420 nM | GI50 (CCRF-CEM): 320 nM | GI50 [15]: 580 nM | GI50 [16]: 330 nM | GI50 [17]: 370 nM | GI50 (A498): 250 nM | GI50 (A549): 380 nM | GI50 [18]: 220 nM | GI50 (M14): 280 nM | GI50 (SK-MEL-2): 880 nM | GI50 [19]: 530 nM | GI50 [20]: 300 nM | GI50 [21]: 310 nM | GI50 (U-251): 343 nM | GI50 [22]: 840 nM

COc1cc(/C=C(\C#N)c2cc(OC)c(OC)c(OC)c2)cc(OC)c1
GI50 (CAKI-1): 6190 nM | GI50 [1]: 6050 nM | GI50 [2]: 5160 nM | GI50 (NCI-H522): 20500 nM | GI50 [3]: 2670 nM | GI50 (K562): 3140 nM | GI50 [4]: 5460 nM | GI50 (NCI-H23): 43000 nM | GI50 (HT-29): 4240 nM | GI50 (MDA-MB-468): 3440 nM | GI50 [5]: 7630 nM | GI50 (KM12): 4970 nM | GI50 (NCI/ADR-RES): 3250 nM | GI50 [6]: 5170 nM | GI50 (MDA-MB-231): 4830 nM | GI50 [7]: 28200 nM | GI50 (SR): 4140 nM | GI50 (MDA-MB-435): 1630 nM | GI50 [8]: 7480 nM | GI50 (ACHN): 9780 nM | GI50 [9]: 4470 nM | GI50 (SK-MEL-5): 4700 nM | GI50 [10]: 1920 nM | GI50 [11]: 97000 nM | GI50 [12]: 68600 nM | GI50 [13]: 2420 nM | GI50 (MCF7): 4350 nM | GI50 [14]: 5330 nM | GI50 (SK-MEL-28): 14000 nM | GI50 (786-0): 13000 nM | GI50 (CCRF-CEM): 51200 nM | GI50 [15]: 5310 nM | GI50 [16]: 6640 nM | GI50 [17]: 14400 nM | GI50 (A498): 1290 nM | GI50 (A549): 6350 nM | GI50 [18]: 6600 nM | GI50 (M14): 4450 nM | GI50 (SK-MEL-2): 5440 nM | GI50 [19]: 14600 nM | GI50 [20]: 6690 nM | GI50 [21]: 16700 nM | GI50 (U-251): 7820 nM | GI50 [23]: 3570 nM | GI50 [22]: 25300 nM

COc1ccc(/C=C/c2cc(OC)cc(OC)c2/C=C(\C#N)c2ccc(OC)cc2)cc1
GI50 (CAKI-1): 500 nM | GI50 [1]: 490 nM | GI50 [2]: 1240 nM | GI50 (NCI-H522): 240 nM | GI50 [3]: 470 nM | GI50 (K562): 430 nM | GI50 [4]: > 100000 nM | GI50 (HT-29): 690 nM | GI50 (MDA-MB-468): 1720 nM | GI50 [5]: 970 nM | GI50 (KM12): 780 nM | GI50 (NCI/ADR-RES): 650 nM | GI50 [6]: 500 nM | GI50 (MDA-MB-231): 2780 nM | GI50 [7]: 4380 nM | GI50 (SR): 910 nM | GI50 (MDA-MB-435): 240 nM | GI50 [8]: 500 nM | GI50 (ACHN): 830 nM | GI50 [9]: 650 nM | GI50 (SK-MEL-5): 2280 nM | GI50 [10]: 810 nM | GI50 [11]: 2490 nM | GI50 [12]: 1660 nM | GI50 [13]: 700 nM | GI50 (MCF7): 390 nM | GI50 [14]: 360 nM | GI50 (SK-MEL-28): 750 nM | GI50 (786-0): 1720 nM | GI50 (CCRF-CEM): 750 nM | GI50 [16]: 1160 nM | GI50 [17]: 1350 nM | GI50 (A498): 380 nM | GI50 (A549): 910 nM | GI50 [18]: 270 nM | GI50 (M14): 1380 nM | GI50 [19]: 2350 nM | GI50 [20]: 630 nM | GI50 [21]: 680 nM | GI50 (U-251): 640 nM | GI50 [22]: 4710 nM
